Assay results taken from ChEMBL document CHEMBL2384939, “Synthesis of pyrazolo[1,5-a]pyrimidine linked aminobenzothiazole conjugates as potential anticancer agents” (Bioorg Med Chem Lett, 2013).
Active and inactive are the calls of the source. The calls are words filed in the database; no cut-off is given here.

Experiments:
MCF7 = experiment: Cytotoxicity against human MCF7 cells after 48 hrs by MTT assay; assay type: functional, cell-based; conditions: MCF7, 48 h
Method in brief: (§1)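 MTT assay: […] were plated in DMEM with 10% FBS and incubated for 24 h at 37 °C under CO2. Compounds diluted in culture medium were added alongside a vehicle control for 48 h. MTT (10 µl of a 5 mg/ml stock) was added for a further 4 h. The supernatant was then removed, the formazan dissolved in DMSO, and absorbance read at 540 nm. IC50 was derived.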

A549 [1] = experiment: Induction of apoptosis in human A549 cells assessed as DNA fragmentation at 2 uM after 48 hrs by agarose gel electrophoresis; assay type: functional, cell-based
Method in brief: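 A549 cells (1×10^6) seeded in six-well plates for 24 h, then exposed to 2 µM compound or roscovitine for 48 h and pelleted. Lysate treated with SDS and RNase-A (2 h, 56 °C), then proteinase K (2 h, 37 °C). DNA precipitated with ammonium acetate/cold ethanol, dissolved in TE, and laddering resolved on 2% agarose gel against a 50 bp marker.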

A549 [2] = experiment: Cell cycle arrest at human A549 cells assessed as accumulation at G2/M phase at 2 uM after 48 hrs by propidium iodide-staining-based FACS flow cytometric analysis (reference value: 13.17%); assay type: functional
SK-OV-3 = experiment: Cytotoxicity against human SKOV3 cells after 48 hrs by MTT assay; assay type: functional; conditions: SK-OV-3, 48 h
NCI-H460 = experiment: Cytotoxicity against human NCI-H460 cells after 48 hrs by MTT assay; assay type: functional; conditions: NCI-H460, 48 h
A549 [3] = experiment: Induction of apoptosis in human A549 cells assessed as nuclear fragmentation at 2 uM after 48 hrs by Hoechst staining assay; assay type: functional, cell-based
Method in brief: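 A549 cells (10,000 per 18-mm coverslip) grown 24 h, then given 2 µM compound for 48 h, with 0.001% DMSO vehicle and roscovitine controls. Hoechst 33258 (0.5 mg/mL) in 4% paraformaldehyde was added for 30 min. Randomly chosen fields were imaged by fluorescence microscopy and apoptotic cells scored manually by cytoplasmic condensation, apoptotic bodies and nuclear fragmentation.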

A549 [4] = experiment: Induction of apoptosis in human A549 cells assessed as activation of caspase-3 at 1 to 2 uM after 48 hrs by ELISA relative to control; assay type: functional, cell-based
Method in brief: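 A549 lung cancer cells exposed to 1 and 2 µM compound for 48 h, with roscovitine as positive control. Pellets lysed for 15 min, and supernatant caspase-3 activity read by a commercial colorimetric kit relative to untreated control. Values are mean ± SD of two experiments run in triplicate.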

A549 [5] = experiment: Induction of apoptosis in human A549 cells assessed as reduction of Cdk1 expression at 2 uM after 48 hrs by Western blot analysis; assay type: functional, cell-based
Method in brief: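 5×10^5 A549 cells grown 24 h, then treated with 2 µM compound for 48 h. Lysis in ice-cold RIPA with protease inhibitors, protein by Bradford, 50 µg per lane on 12% SDS-PAGE, PVDF transfer. Probed overnight at 4 °C with mouse monoclonal anti-Cdk1, β-actin as loading control, chemiluminescent detection.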

HOP-62 = experiment: Cytotoxicity against human HOP62 cells after 48 hrs by MTT assay; assay type: functional; conditions: HOP-62, 48 h
A549 [6] = experiment: Cell cycle arrest at human A549 cells assessed as accumulation at G0/G1 phase at 2 uM after 48 hrs by propidium iodide-staining-based FACS flow cytometric analysis (reference value: 81.33%); assay type: functional
A549 [7] = experiment: Cytotoxicity against human A549 cells after 48 hrs by MTT assay; assay type: functional, cell-based; conditions: A549, 48 h; method in brief: as §1
T47D = experiment: Cytotoxicity against human T47D cells after 48 hrs by MTT assay; assay type: functional
SF-268 = experiment: Cytotoxicity against human SF268 cells after 48 hrs by MTT assay; assay type: functional; conditions: SF-268, 48 h
CCRF-CEM = experiment: Cytotoxicity against human CCRF-CEM cells after 48 hrs by MTT assay; assay type: functional
Hs-578T = experiment: Cytotoxicity against human Hs578T cells after 48 hrs by MTT assay; assay type: functional
SR = experiment: Cytotoxicity against human SR cells after 48 hrs by MTT assay; assay type: functional
HeLa = experiment: Cytotoxicity against human HeLa cells after 48 hrs by MTT assay; assay type: functional, cell-based; method in brief: as §1
SN12C = experiment: Cytotoxicity against human SN12C cells after 48 hrs by MTT assay; assay type: functional
MDA-MB-468 = experiment: Cytotoxicity against human MDA-MB-468 cells after 48 hrs by MTT assay; assay type: functional; conditions: MDA-MB-468, 48 h
K562 = experiment: Cytotoxicity against human K562 cells after 48 hrs by MTT assay; assay type: functional; conditions: K562, 48 h
U-251 = experiment: Cytotoxicity against human U251 cells after 48 hrs by MTT assay; assay type: functional; conditions: U-251, 48 h
A549 [8] = experiment: Cell cycle arrest at human A549 cells assessed as accumulation at sub G1 phase at 1 uM after 48 hrs by propidium iodide-staining-based FACS flow cytometric analysis (reference value: 1.02%); assay type: functional
NCI-H522 = experiment: Cytotoxicity against human NCI-H522 cells after 48 hrs by MTT assay; assay type: functional; conditions: NCI-H522, 48 h
NCI-H226 = experiment: Cytotoxicity against human NCI-H226 cells after 48 hrs by MTT assay; assay type: functional; conditions: NCI-H226, 48 h
A549 [9] = experiment: Cell cycle arrest at human A549 cells assessed as accumulation at S phase at 1 uM after 48 hrs by propidium iodide-staining-based FACS flow cytometric analysis (reference value: 4.48%); assay type: functional
UACC-62 = experiment: Cytotoxicity against human UACC62 cells after 48 hrs by MTT assay; assay type: functional; conditions: UACC-62, 48 h
OVCAR-3 = experiment: Cytotoxicity against human OVCAR3 cells after 48 hrs by MTT assay; assay type: functional; conditions: OVCAR-3, 48 h
A549 [10] = experiment: Cell cycle arrest at human A549 cells assessed as accumulation at G0/G1 phase at 1 uM after 48 hrs by propidium iodide-staining-based FACS flow cytometric analysis (reference value: 81.33%); assay type: functional
A549 [11] = experiment: Cell cycle arrest at human A549 cells assessed as accumulation at sub G1 phase at 2 uM after 48 hrs by propidium iodide-staining-based FACS flow cytometric analysis (reference value: 1.02%); assay type: functional
A549 [12] = experiment: Cell cycle arrest at human A549 cells assessed as accumulation at G2/M phase at 1 uM after 48 hrs by propidium iodide-staining-based FACS flow cytometric analysis (reference value: 13.17%); assay type: functional
SNB-19 = experiment: Cytotoxicity against human SNB19 cells after 48 hrs by MTT assay; assay type: functional; conditions: SNB-19, 48 h
SK-MEL-2 = experiment: Cytotoxicity against human SK-MEL-2 cells after 48 hrs by MTT assay; assay type: functional; conditions: SK-MEL-2, 48 h
A549 [13] = experiment: Cell cycle arrest at human A549 cells assessed as accumulation at S phase at 2 uM after 48 hrs by propidium iodide-staining-based FACS flow cytometric analysis (reference value: 4.48%); assay type: functional
OVCAR-8 = experiment: Cytotoxicity against human OVCAR8 cells after 48 hrs by MTT assay; assay type: functional; conditions: OVCAR-8, 48 h
TK-10 = experiment: Cytotoxicity against human TK10 cells after 48 hrs by MTT assay; assay type: functional; conditions: TK-10, 48 h

| SMILES | GI50 (MCF7) | IC50 (MCF7) | Activity (A549 [1]) | Activity (A549 [2]) | GI50 (SK-OV-3) | GI50 (NCI-H460) | Activity (A549 [3]) | Activity (A549 [4]) | Activity (A549 [5]) | GI50 (HOP-62) | Activity (A549 [6]) | IC50 (A549 [7]) | GI50 (T47D) | GI50 (SF-268) | GI50 (CCRF-CEM) | GI50 (Hs-578T) | GI50 (SR) | IC50 (HeLa) | GI50 (SN12C) | GI50 (MDA-MB-468) | further results |
| --- | --- | --- | --- | --- | --- | --- | --- | --- | --- | --- | --- | --- | --- | --- | --- | --- | --- | --- | --- | --- | --- |
| O=C(Nc1nc2ccccc2s1)c1cc(-c2ccc(F)cc2)n2nc(-c3ccccc3)cc2n1 | 5.2 µM | 2.29 µM | Active | 64.7% | 2.3 µM | 2.1 µM | Active | Active | Active | 2.2 µM | 28.75% | 1.94 µM | 3.3 µM | 3.8 µM | 1.8 µM | 2.2 µM | 3.9 µM | 2.63 µM | 6.4 µM | 5.1 µM | GI50 (A549 [7]): 2.7 µM; GI50 (K562): 4.2 µM; GI50 (U-251): 2 µM; Activity (A549 [8]): 4.01%; GI50 (NCI-H522): 2.5 µM; GI50 (NCI-H226): 6.3 µM; Activity (A549 [9]): 6.1%; GI50 (UACC-62): 3.7 µM; GI50 (OVCAR-3): 1.9 µM; Activity (A549 [10]): 35.34%; Activity (A549 [11]): 3.75%; Activity (A549 [12]): 44.54%; GI50 (SNB-19): 5.2 µM; GI50 (SK-MEL-2): 3.1 µM; Activity (A549 [13]): 6.8%; GI50 (OVCAR-8): 2.1 µM; GI50 (TK-10): 2.4 µM |
| COc1cc(-c2cc(C(=O)Nc3nc4ccccc4s3)nc3cc(-c4ccccc4)nn23)cc(OC)c1OC | 22.4 µM | 2.88 µM | Active | 52.45% | 12.5 µM | 29 µM | Active | Active | Active | 9.8 µM | 32.18% | 2.01 µM | 21.4 µM | 4.5 µM | 54 µM | 4.7 µM | 19.7 µM | 7.07 µM | 85 µM | 13.9 µM | GI50 (K562): 25 µM; GI50 (U-251): 5.1 µM; Activity (A549 [8]): 11.77%; GI50 (NCI-H522): 1.9 µM; GI50 (NCI-H226): 27 µM; Activity (A549 [9]): 5.9%; GI50 (UACC-62): 14.4 µM; GI50 (OVCAR-3): 13.3 µM; Activity (A549 [10]): 42.29%; Activity (A549 [11]): 9.05%; Activity (A549 [12]): 40.05%; GI50 (SNB-19): 16.7 µM; GI50 (SK-MEL-2): 11.2 µM; Activity (A549 [13]): 6.32%; GI50 (OVCAR-8): 5.3 µM; GI50 (TK-10): 11.9 µM |
